ChEMBL document CHEMBL4000151, “Potent Small Agonists of Protease Activated Receptor 2” (ACS Med Chem Lett, 2016)
Calls of active or inactive are those of the source. No cut-off for these calls is given here. Non-standard residues stand in square brackets, D forms with d. Residues, ends and D or L forms follow the SMILES beside them. ξ: configuration not given here. *: point of attachment. Isoxazole(5-carbonyl) = O=C(c1ccno1)*; ξCha = NC(CC1CCCCC1)C(=O)O; ξChg = NC(C(=O)O)C1CCCCC1; Orn = NCCC[C@H](N)C(=O)O; 2Furoyl = O=C(c1ccco1)*

Tests used:
[1] = target: T1, Proteinase-activated receptor 2 (Homo sapiens, UniProt P55085); assay: Agonist activity at human PAR2 expressed in CHO cells assessed as induction of intracellular calcium release measured for 300 secs by Fluo-3 AM dye-based fluorescence assay; type: functional, cell-based
T1 sequence (P55085 whole entry): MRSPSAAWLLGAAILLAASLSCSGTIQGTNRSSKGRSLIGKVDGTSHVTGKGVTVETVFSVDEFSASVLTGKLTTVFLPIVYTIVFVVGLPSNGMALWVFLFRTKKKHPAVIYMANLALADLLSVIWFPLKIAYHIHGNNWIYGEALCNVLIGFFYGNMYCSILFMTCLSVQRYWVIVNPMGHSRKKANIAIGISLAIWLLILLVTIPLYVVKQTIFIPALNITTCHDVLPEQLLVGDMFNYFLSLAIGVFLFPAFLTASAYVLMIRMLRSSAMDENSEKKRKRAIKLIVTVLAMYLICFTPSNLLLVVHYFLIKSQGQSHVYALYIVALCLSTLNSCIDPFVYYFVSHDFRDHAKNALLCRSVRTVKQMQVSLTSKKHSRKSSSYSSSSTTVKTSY
Method in brief: (§1)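 CHO cells stably expressing human PAR2 (wild-type or point mutant), or untransfected CHO cells, plated ~5 × 10^4/well overnight at 37 °C. Loaded 1 h at 37 °C with 4 μM Fluo-3 AM in HBSS with 1% FBS, then washed into HBSS with 2.5 mM probenecid and 20 mM HEPES, pH 7.4. Compound added over a concentration range.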

[2] = target: Proteinase-activated receptor 2 (Homo sapiens) (UniProt P55085); assay: Agonist activity at PAR2 in human PC3 cells assessed as induction of intracellular calcium release at 25 uM of first compound treatment followed by 100 uM of second compound treatment by Fluo-3 AM dye based fluorescence assay; type: functional, cell-based
[3] = target: Proteinase-activated receptor 2 (Homo sapiens) (UniProt P55085); assay: Agonist activity at PAR2 in human MDA-MB-231 cells assessed as induction of chemotaxis at 100 nM incubated for 24 hrs by transwell migration assay; type: cell-based
Method in brief: (§2)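 MDA-MB-231 cells lifted non-enzymatically into serum-free L-15 with 0.1% BSA and seeded at 2.5 × 10^5/insert on collagen-coated 5 μm transwell membranes, 3 h at 37 °C. Agonist at 100 nM placed in the bottom chamber for 24 h; SAM11 anti-PAR2 antibody (1 μg/mL) preincubated 30 min where used. Migrated cells stained with crystal violet and counted; chemotactic index = agonist/random migration.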

[4] = target: Proteinase-activated receptor 2 (Homo sapiens) (UniProt P55085); assay: Agonist activity at PAR2 in human MDA-MB-231 cells assessed as induction of chemotaxis at 100 nM incubated for 24 hrs cells preincubated with PAR2 antibody SAM11 prior to test compound addition by transwell migration assay; type: cell-based; method in brief: as §2
CHO = assay: Induction of intracellular calcium release in PAR2 deficient CHO cells at 100 uM measured for 300 secs by Fluo-3 AM dye-based fluorescence assay; type: functional, cell-based; details: Cricetulus griseus
Method in brief: as §1, with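 “range. Ca2+ read 300 s (ex 495/em 520 nm); duplicates; normalized to calcimycin; EC50 from nonlinear regression.” for “range.”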

Plasma = assay: Metabolic stability in rat plasma at 1 uM at pH 7.4 after 4 hrs by UPLC-MS analysis; type: ADME, cell-free; details: pH 7.4, 4 h
Method in brief: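 Compound from DMSO stock added to a 1:1 mixture of PBS and rat plasma at 37 °C, 1 μM initial. Aliquots taken at 0 to 240 min and quenched in MeCN, then centrifuged. Supernatant analysed by UPLC-MS as % of t = 0 peak area; n = 3.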

Molecule	EC50 [1] [nM]	Activity (CHO)	further results
CC(C)C[C@H](NC(=O)[C@H](CCCNC(=N)N)NC(=O)CNC(=O)C(NC(=O)C(CC1CCCCC1)NC(=O)c1ccno1)C1CCCCC1)C(N)=O (stereo not given in full) ({Isoxazole(5-carbonyl)}-[ξCha][ξChg]GRL-NH2)	80		
CC[C@H](C)[C@H](NC(=O)C(CC1CCCCC1)NC(=O)c1ccno1)C(=O)NCC(=O)N[C@@H](CCCNC(=N)N)C(=O)N[C@@H](CC(C)C)C(N)=O (stereo not given in full) ({Isoxazole(5-carbonyl)}-[ξCha]IGRL-NH2)	200		
CC[C@H](C)[C@H](NC(=O)[C@H](CC(C)C)NC(=O)c1ccco1)C(=O)NCC(=O)N[C@@H](CCCN=C(N)N)C(=O)N[C@@H](CC(C)C)C(=O)N[C@@H](CCCN)C(N)=O (2Furoyl-LIGRL[Orn]-NH2)	300		
CC[C@H](C)[C@H](NC(=O)[C@H](CC(C)C)NC(=O)c1ccco1)C(=O)NCC(=O)N[C@@H](CCCNC(=N)N)C(=O)N[C@@H](CC(C)C)C(=O)N[C@@H](CCCN)C(N)=O (2Furoyl-LIGRL[Orn]-NH2)		inactive	Activity [2]: inactive; Activity [3]: Active; Activity [4]: inactive
H-SLIGKV-NH2	3000		
NC(=O)[C@@H](NC(=O)[C@H](CC1CCCCC1)NC(=O)c1ccno1)C1CCCCC1		inactive	Stability (Plasma): Stable
